This is an account of results in ChEMBL document CHEMBL1687719, “Absence of CD4+ T lymphocytes, CD8+ T lymphocytes, or B lymphocytes has different effects on the efficacy of posaconazole and benznidazole in treatment of experimental acute Trypanosoma cruzi infection” (2009).

Assay [1] deals with Trypanosoma cruzi. Description: Antitrypanosomal activity against Trypanosoma cruzi Y infected in CD4+ T-lymphocyte knockout C57BL/6 mouse assessed as increase in survival of mouse at 20 mg/kg/day, po administered twice daily for 20 consecutive days measured 60 days post infection. In kind it is functional. The settings on record: 1440 h. The method, boiled down:
(§1)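 Mice were infected ip with 5,000 Y-strain blood trypomastigotes. Oral treatment began at 4 dpi at 20 mg/kg/day, split into two daily doses, suspended in 2% methylcellulose with 0.5% Tween 80, for 20 days. Survival was recorded to 60 dpi, giving rate and mean survival time. Untreated and vehicle-treated infected controls were included. Chi-square/Bonferroni comparison.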

Assay [2] relates to Trypanosoma cruzi. Description: Antitrypanosomal activity against Trypanosoma cruzi Y infected in CD4+ T-lymphocyte knockout C57BL/6 mouse assessed as reactivation of parasite in mouse at 20 mg/kg/day, po administered twice daily for 20 consecutive days measured 60 days post infection. The assay is classed as functional, organism-based. The method, boiled down: (§2)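 Ip infection was 5,000 Y-strain blood trypomastigotes. From 4 dpi mice got 20 mg/kg/day orally in two daily doses (2% methylcellulose/0.5% Tween 80) for 20 days. Fresh tail blood was examined microscopically, daily from 4–16 dpi and every other day to 60 dpi. Reactivation was scored as return of patent parasitemia after treatment. Parasitemia curves were compared by Mann-Whitney.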

For assay [3], the system named is Trypanosoma cruzi. Description: Antitrypanosomal activity against Trypanosoma cruzi Y infected in CD8+ T-lymphocyte knockout C57BL/6 mouse assessed as occurrence of subpatent level of parasitemia at 20 mg/kg/day, po administered twice daily for 20 consecutive days measured 60 days post infection. The assay is classed as functional, organism-based. The gist of the method: as §2

In assay [4] the test system is Trypanosoma cruzi. Description: Antitrypanosomal activity against Trypanosoma cruzi Y infected in C57BL/6 mouse assessed as increase in survival of mouse at 20 mg/kg/day, po administered twice daily for 20 consecutive days measured 60 days post infection. The settings on record: 1440 h. In kind it is functional. The gist of the method: as §1
Assay [5] deals with Trypanosoma cruzi. Description: Antitrypanosomal activity against Trypanosoma cruzi Y infected in CD8+ T-lymphocyte knockout C57BL/6 mouse assessed as number of mouse with reactivated parasite at 20 mg/kg/day, po administered twice daily for 20 consecutive days measured 60 days post infection. The assay is classed as functional. The method, boiled down: as §2
In assay [6] the test system is Trypanosoma cruzi. Description: Antitrypanosomal activity against Trypanosoma cruzi Y infected in CD4+ T-lymphocyte knockout C57BL/6 mouse assessed as reactivation of parasite in mouse at 100 mg/kg/day, po administered once daily for 20 consecutive days measured 60 days post infection. In kind it is functional, organism-based. The gist of the method: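 Ip infection was 5,000 Y-strain blood trypomastigotes. Oral dosing at 100 mg/kg/day, once daily in gum arabic water, ran from 4 dpi for 20 days. Parasitemia was read by microscopy of fresh tail blood, daily from 4–16 dpi, then every other day to 60 dpi. Reactivation was scored as patent parasitemia returning after treatment ended.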

For assay [7], the system named is Trypanosoma cruzi. Description: Antitrypanosomal activity against Trypanosoma cruzi Y infected in B-lymphocyte knockout C57BL/6 mouse assessed as mean survival time at 20 mg/kg/day, po administered twice daily for 20 consecutive days measured 60 days post infection. In kind it is functional. The gist of the method:
as §1

The subject of assay [8] is Trypanosoma cruzi. Description: Antitrypanosomal activity against Trypanosoma cruzi Y infected in CD8+ T-lymphocyte knockout C57BL/6 mouse assessed as increase in survival of mouse at 20 mg/kg/day, po administered twice daily for 20 consecutive days measured 60 days post infection. The settings on record: 1440 h. In kind it is functional. The gist of the method:
as §1

Assay [9] relates to Trypanosoma cruzi. Description: Antitrypanosomal activity against Trypanosoma cruzi Y infected in B-lymphocyte knockout C57BL/6 mouse assessed as number of mouse with reactivation of infection at 20 mg/kg/day, […] for 20 consecutive days measured 22 days post infection. In kind it is functional, organism-based.
The subject of assay [10] is Trypanosoma cruzi. Description: Antitrypanosomal activity against Trypanosoma cruzi Y infected in C57BL/6 mouse assessed as mean survival time at 20 mg/kg/day, po administered twice daily for 20 consecutive days measured 60 days post infection. The assay is classed as functional. The method, boiled down:
as §1

In assay [11] the test system is Trypanosoma cruzi. Description: Antitrypanosomal activity against Trypanosoma cruzi Y infected in CD4+ T-lymphocyte knockout C57BL/6 mouse assessed as reactivation of parasite in mouse at 20 mg/kg/day, po administered twice daily for 20 consecutive days measured 7 days post infection. In kind it is functional, organism-based. The gist of the method:
as §2

The test system of assay [12] is Trypanosoma cruzi. Description: Antitrypanosomal activity against Trypanosoma cruzi Y infected in CD8+ T-lymphocyte knockout C57BL/6 mouse assessed as cure rate in mouse at 20 mg/kg/day, po administered twice daily for 20 consecutive days measured 60 days post infection. The assay is classed as functional. The gist of the method: (§3)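 Wild-type or knockout mice got 5,000 Y-strain blood trypomastigotes ip. Oral dosing ran from 4 dpi for 20 days: 20 mg/kg/day in two doses, in 2% methylcellulose plus 0.5% Tween 80. Cure meant no parasitemia on fresh tail blood up to 60 dpi and a negative hemoculture: 0.5 ml orbital blood in LIT medium, 28°C, 30–60 days, checked by microscopy. Rates compared by chi-square/Bonferroni.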

Assay [13] relates to Trypanosoma cruzi. Description: Antitrypanosomal activity against Trypanosoma cruzi Y infected in C57BL/6 mouse assessed as cure rate in mouse at 20 mg/kg/day, po administered twice daily for 20 consecutive days measured 60 days post infection. In kind it is functional. The method, boiled down: as §3
The test system of assay [14] is Trypanosoma cruzi. Description: Antitrypanosomal activity against Trypanosoma cruzi Y infected in CD4+ T-lymphocyte knockout C57BL/6 mouse assessed as mean survival time at 20 mg/kg/day, po administered twice daily for 20 consecutive days measured 60 days post infection. In kind it is functional. The method, boiled down:
as §1

Assay [15] relates to Trypanosoma cruzi. Description: Antitrypanosomal activity against Trypanosoma cruzi Y infected in CD8+ T-lymphocyte knockout C57BL/6 mouse assessed as occurrence of low level of circulating parasites at 20 mg/kg/day, po administered twice daily for 20 consecutive days measured 25 days post infection. The assay is classed as functional, organism-based. The gist of the method:
as §2

For assay [16], the system named is Trypanosoma cruzi. Description: Antitrypanosomal activity against Trypanosoma cruzi Y infected in CD8+ T-lymphocyte knockout C57BL/6 mouse assessed as mean survival time at 20 mg/kg/day, po administered twice daily for 20 consecutive days measured 60 days post infection. The assay is classed as functional. The method, boiled down: as §1
For assay [17], the system named is Trypanosoma cruzi. Description: Antitrypanosomal activity against Trypanosoma cruzi Y infected in B-lymphocyte knockout C57BL/6 mouse assessed as increase in survival of mouse at 20 mg/kg/day, po administered twice daily for 20 consecutive days measured 60 days post infection. The assay is classed as functional. The note with it: 1440 h. The gist of the method:
as §1

In assay [18] the test system is Trypanosoma cruzi. Description: Antitrypanosomal activity against Trypanosoma cruzi Y infected in B-lymphocyte knockout C57BL/6 mouse assessed as cure rate in mouse at 20 mg/kg/day, po administered twice daily for 20 consecutive days measured 60 days post infection. In kind it is functional. The gist of the method:
as §3

For assay [19], the system named is Trypanosoma cruzi. Description: Antitrypanosomal activity against Trypanosoma cruzi Y infected in CD4+ T-lymphocyte knockout C57BL/6 mouse assessed as cure rate in mouse at 20 mg/kg/day, po administered twice daily for 20 consecutive days measured 60 days post infection. The assay is classed as functional. The gist of the method:
as §3

Calls of active or inactive are those of the source. The rule behind the calls is not given here.

Regarding `CC[C@@H]([C@H](C)O)n1ncn(-c2ccc(N3CCN(c4ccc(OC[C@@H]5CO[C@@](Cn6cncn6)(c6ccc(F)cc6F)C5)cc4)CC3)cc2)c1=O` [POSACONAZOLE], the survival at 20 mg/kg/day in assay [1] was 6%; in assay [4], 100%; in assay [8] it was 81%; in assay [17], 100%. In addition, the outcome in assay [2], in assay [6] and in assay [11] was inactive. For the same compound, the result in assay [3], in assay [9] and in assay [15] was Active. In addition, the Activity in [5] is given as 13%; in [12], 31%; in assay [13], 89%; in assay [18], 71%; in [19], 0%. Moreover, the MST in assay [7] was over 60 days; in assay [10], over 60 days; in assay [14], 50.5 days; in [16] it was 59.6 days.
